Measurements from different studies.
Compare with care: the assays were run in different laboratories.
Target: Calcium/calmodulin-dependent protein kinase type II subunit alpha (CAMK2A, Homo sapiens, UniProt Q9UQM7)

| Compound | read-out | method | tested at | remaining binding [%] |
| --- | --- | --- | --- | --- |
| O=C(c1ccc(Nc2ncc(Cl)c(-c3ccc(Cl)s3)n2)cc1)N1CCC(N2CCCC2)CC1 | binding | competition with immobilised ligand | 1 µM | 82 |
| O=C(NCC1CCOCC1)c1n[nH]cc1NC(=O)c1c(F)cccc1F | binding | competition with immobilised ligand | 1 µM | 94 |
| O=c1nc(-c2ccccn2)sc2ccccc12 | cell-free assay | competition with immobilised ligand | 1 µM | 100 |
| CN(c1nccc(-c2cnn3ncccc23)n1)C1CC1 | binding | – | 1 µM | 93 |
| c1cncc(-c2cccc(Nc3nccc(NC4CCCCC4)n3)c2)c1 | binding | competition with immobilised ligand | 10 µM | 84 |
| F[C@@H]1CCN(c2nccc(-c3cnn4ncccc34)n2)C1 | binding | – | 1 µM | 100 |
| CS(=O)(=O)NCC[C@H](NC(=O)c1cncc2c1cnn2-c1ccc(F)cc1)c1ccnc(S(C)(=O)=O)c1 | cell-free assay | competition with immobilised ligand | 1 µM | 100 |
| O=C(NCCCN1CCOCC1)c1ccc(Nc2nccc(-c3cc4ccccc4s3)n2)cc1 | binding | competition with immobilised ligand | 1 µM | 68 |
| O=C(N1CCS(=O)(=O)CC1)N1C[C@H](c2ccc(OC(F)(F)F)cc2)C[C@H](c2nc(C3CC3)no2)C1 | cell-free assay | competition with immobilised ligand | 1 µM | 100 |
| c1cnn2ncc(-c3ccnc(N4CCC45COC5)n3)c2c1 | binding | – | 1 µM | 76 |
| Cn1nc(C(=O)NCc2ccc(C(=O)O)cc2)cc1-c1ccc2[nH]ccc2c1 | cell-free assay | competition with immobilised ligand | 0.1 µM | 79 |
| N[C@@H]1CCN(c2nccc(-c3cnn4ncccc34)n2)C1 | binding | – | 1 µM | 100 |
| O=C(c1ccc(Nc2ncc(Cl)c(-c3cc4ccccc4s3)n2)cc1)N1CCC(N2CCCC2)CC1 | binding | competition with immobilised ligand | 1 µM | 75 |
| CNC(=O)[C@@H]1CC[C@@H](n2c(-c3ccc4cnccc4c3)nc3ccc(C(=O)NCc4cccc(C(N)=O)c4)cc32)C1 | binding | competition with immobilised ligand | 1 µM | 100 |
| C[C@@H](c1ccc(-n2cnc3c(N)ncnc32)cc1)N1CCc2nn(C)c(Cc3ccccc3)c2C1=O | binding | competition with immobilised ligand | 0.1 µM | 91 |
| COc1ncc2cc3ccccc3nc2c1C#N | cell-free assay | competition with immobilised ligand | 5 µM | 95 |
| CC1CCCN1c1nccc(-c2cnn3ncccc23)n1 (stereo not shown) | binding | – | 1 µM | 90 |
| FC(F)(F)c1ccc2c(c1)nc(-c1cccnc1)n2C1CC1 | cell-free assay | competition with immobilised ligand | 1 µM | 88 |
| C[C@@H]1CCN(c2nccc(-c3cnn4ncccc34)n2)C1 | binding | – | 1 µM | 80 |
| CC(=O)C1=C(C)N(c2cccc(C(F)(F)F)c2)C(=O)N[C@@H]1c1ccc(C#N)nc1 | cell-free assay | competition with immobilised ligand | 1 µM | 92.5 |
| Cc1cnn2ncc(-c3ccnc(N(C)C)n3)c2c1 | binding | – | 1 µM | 86 |
| N#CC1(c2ccccn2)CCN(Cc2cc(C(=O)N3CCCC3)c(=O)n3ccccc23)CC1 | cell-free assay | competition with immobilised ligand | 1 µM | 84 |
